Test results published in ChEMBL document CHEMBL3414524, “Synthesis, carbonic anhydrase inhibition and cytotoxic activity of novel chromone-based sulfonamide derivatives” (Eur J Med Chem, 2015).

Columns and labels:
MCF7 [1] = test: Cytotoxicity against human MCF7 cells after 72 hrs by sulforhodamine B assay; format: functional, cell-based; conditions: MCF7, 72 h
In short: (§1)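 Cells in log phase were plated at 1000-2000 cells/well. After 24 h they were exposed to a range of concentrations for 72 h, then fixed with 10% TCA for 1 h at 4 °C. IC50 came from a Boltzmann sigmoidal nonlinear fit, as the mean of three separate experiments.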

A549 [2] = test: Cytotoxicity against human A549 cells after 72 hrs by sulforhodamine B assay; format: functional, cell-based; conditions: A549, 72 h
In short: as §1, with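 “°C. Staining used 0.4% SRB in 1% acetic acid for 10 min at room temperature, with the dye solubilized in Tris-HCl and OD read at 564 nm.” for “°C.”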

Carbonic anhydrase 1 = Carbonic anhydrase 1 (Homo sapiens, UniProt P00915); test: Inhibition of human cytosolic form of carbonic anhydrase-1 assessed as CO2 hydration activity incubated for 15 mins prior to testing by stopped flow method
Carbonic anhydrase 9 = Carbonic anhydrase 9 (Homo sapiens, UniProt Q16790); test: Inhibition of human membrane associated form of carbonic anhydrase-9 assessed as CO2 hydration activity incubated for 15 mins prior to testing by stopped flow method
Carbonic anhydrase 2 = Carbonic anhydrase 2 (Homo sapiens, UniProt P00918); test: Inhibition of human cytosolic form of carbonic anhydrase-2 assessed as CO2 hydration activity incubated for 15 mins prior to testing by stopped flow method
MCF7 [3] = test: Induction of apoptosis in human MCF7 cells assessed as early apoptotic cells at 0.72 uM after 24 hrs by annexin V-FITC/propidium iodide staining-based flow cytometric analysis relative to control; format: functional
In short: (§2)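 Cells were seeded at 1 x 10^5 cells/ml and held 24 h at 37 °C in 5% CO2, then treated for a further 24 h. They were harvested with 0.25% trypsin, washed twice in Ca2+/Mg2+-free PBS and adjusted to 1 x 10^6 cells/ml. Staining with annexin V-FITC/PI ran 30 min in the dark at room temperature, in binding buffer, with flow cytometry within 1 h. Untreated cells served as control.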

MCF7 [4] = test: Induction of apoptosis in human MCF7 cells assessed as late apoptotic cells at 0.72 uM after 24 hrs by annexin V-FITC/propidium iodide staining-based flow cytometric analysis (reference value: 0.01%); format: functional; in short: as §2
MCF7 [5] = test: Induction of apoptosis in human MCF7 cells assessed as necrotic cells at 0.72 uM after 24 hrs by annexin V-FITC/propidium iodide staining-based flow cytometric analysis (reference value: 1.58%); format: functional; in short: as §2
MCF7 [6] = test: Induction of apoptosis in human MCF7 cells assessed as viable cells at 0.72 uM after 24 hrs by annexin V-FITC/propidium iodide staining-based flow cytometric analysis (reference value: 98.41%); format: functional; conditions: MCF7, 24 h, read-out: Activity; in short: as §2
A549 [7] = test: Induction of apoptosis in human A549 cells assessed as early apoptotic cells at 0.5 uM after 24 hrs by annexin V-FITC/propidium iodide staining-based flow cytometric analysis (reference value: 1.9%); format: functional; in short: as §2
A549 [8] = test: Induction of apoptosis in human A549 cells assessed as late apoptotic cells at 0.5 uM after 24 hrs by annexin V-FITC/propidium iodide staining-based flow cytometric analysis relative to control; format: functional; in short: as §2
A549 [9] = test: Induction of apoptosis in human A549 cells assessed as necrotic cells at 0.5 uM after 24 hrs by annexin V-FITC/propidium iodide staining-based flow cytometric analysis (reference value: 2.04%); format: functional; in short: as §2
A549 [10] = test: Induction of apoptosis in human A549 cells assessed as viable cells at 0.5 uM after 24 hrs by annexin V-FITC/propidium iodide staining-based flow cytometric analysis (reference value: 96.06%); format: functional; conditions: A549, 24 h, read-out: Activity; in short: as §2
Carbonic anhydrase 12 = Carbonic anhydrase 12 (Homo sapiens, UniProt O43570); test: Inhibition of human membrane associated form of carbonic anhydrase-12 assessed as CO2 hydration activity incubated for 15 mins prior to testing by stopped flow method
Sequence of Carbonic anhydrase 12 (O43570 whole entry): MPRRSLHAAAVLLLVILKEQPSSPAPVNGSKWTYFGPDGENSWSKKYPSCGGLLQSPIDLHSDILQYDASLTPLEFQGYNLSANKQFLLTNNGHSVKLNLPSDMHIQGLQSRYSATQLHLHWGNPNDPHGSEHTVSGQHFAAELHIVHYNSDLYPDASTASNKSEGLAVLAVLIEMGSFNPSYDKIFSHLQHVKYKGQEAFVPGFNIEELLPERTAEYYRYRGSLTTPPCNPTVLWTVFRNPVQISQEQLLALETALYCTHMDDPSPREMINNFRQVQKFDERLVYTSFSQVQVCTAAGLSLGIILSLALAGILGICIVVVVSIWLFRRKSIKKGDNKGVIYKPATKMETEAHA

Sequence of Carbonic anhydrase 1 (P00915 whole entry): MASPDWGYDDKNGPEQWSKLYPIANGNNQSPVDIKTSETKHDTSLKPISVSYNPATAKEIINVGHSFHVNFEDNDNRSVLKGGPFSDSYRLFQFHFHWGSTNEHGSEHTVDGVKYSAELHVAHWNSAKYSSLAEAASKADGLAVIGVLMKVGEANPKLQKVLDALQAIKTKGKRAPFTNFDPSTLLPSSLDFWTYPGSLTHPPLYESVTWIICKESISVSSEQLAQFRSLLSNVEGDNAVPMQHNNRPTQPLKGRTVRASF

SMILES | IC50 (MCF7 [1]) [µM] | IC50 (A549 [2]) [µM] | Ki (Carbonic anhydrase 1) [µM] | Ki (Carbonic anhydrase 9) [µM] | further results
O=c1c(CNc2ccc(S(=O)(=O)Nc3nccs3)cc2)coc2ccccc12 | 58.6 | 25.6 |  |  | 
O=C1N=C(Nc2ccc(S(=O)(=O)Nc3nccs3)cc2)S/C1=C/c1coc2ccccc2c1=O | > 100 | > 100 |  |  | 
Cc1cc(C)nc(NS(=O)(=O)c2ccc(N3C(=O)/C(=C/c4coc5ccccc5c4=O)N=C3c3ccc(Cl)cc3)cc2)n1 | 93.9 | 52.6 |  |  | 
Cc1cc(NS(=O)(=O)c2ccc(N3C(=O)/C(=C/c4coc5ccccc5c4=O)N=C3c3ccccc3)cc2)no1 | 30 | > 100 | > 10 | 0.0252 | 
O=C1N=C(Nc2ccc(S(=O)(=O)Nc3ccccn3)cc2)S/C1=C/c1coc2ccccc2c1=O | 47.1 | > 100 | > 10 | 0.0256 | 
CCOC1Oc2ccccc2C(=O)/C1=C/Nc1ccc(S(=O)(=O)Nc2nccs2)cc1 (centres undefined) | 48.6 | > 100 | > 10 | 0.0199 | Ki (Carbonic anhydrase 2): > 10 µM
Cc1cc(C)nc(NS(=O)(=O)c2ccc(NCc3coc4ccccc4c3=O)cc2)n1 | 93.6 | 55.8 |  |  | 
NS(=O)(=O)c1ccc(NCc2coc3ccccc3c2=O)cc1 | 0.72 | 0.5 |  | 0.0298 | Activity (MCF7 [3]): 94.12%; Activity (MCF7 [4]): 0.72%; Activity (MCF7 [5]): 0%; viability at 0.72 µM (MCF7 [6]): 5.16%; Activity (A549 [7]): 74.77%; Activity (A549 [8]): 1.64%; Activity (A549 [9]): 0.06%; viability at 0.5 µM (A549 [10]): 23.5%
Cc1cc(NS(=O)(=O)c2ccc(NCc3coc4ccccc4c3=O)cc2)no1 | 34.5 | 59.7 | > 10 | 0.0321 | Ki (Carbonic anhydrase 2): > 10 µM
Cc1cc(C)nc(NS(=O)(=O)c2ccc(N3C(=O)/C(=C/c4coc5ccccc5c4=O)N=C3c3ccccc3)cc2)n1 | 99.7 | 63.2 |  |  | 
CCOC1Oc2ccccc2C(=O)/C1=C/Nc1ccc(S(=O)(=O)Nc2nc(C)cc(C)n2)cc1 (centres undefined) | 45.6 | 36.4 | > 10 | 0.0376 | Ki (Carbonic anhydrase 2): > 10 µM
O=C1/C(=C/c2coc3ccccc3c2=O)N=C(c2ccccc2)N1c1ccc(S(=O)(=O)Nc2ncccn2)cc1 | > 100 | 40.5 |  |  | 
NS(=O)(=O)c1ccc(N2C(=O)/C(=C/c3coc4ccccc4c3=O)N=C2c2ccc(Cl)cc2)cc1 | 24.3 | 13.8 | > 10 | 0.0184 | 
O=C1/C(=C/c2coc3ccccc3c2=O)N=C(c2ccc(Cl)cc2)N1c1ccc(S(=O)(=O)Nc2nccs2)cc1 | > 100 | > 100 |  |  | 
O=c1c(CNc2ccc(S(=O)(=O)Nc3ccccn3)cc2)coc2ccccc12 | > 100 | > 100 |  |  | 
COc1cccc2c1C(=O)c1c(O)c3c(c(O)c1C2=O)C[C@@](O)(C(=O)CO)C[C@@H]3O[C@H]1C[C@H](N)[C@H](O)[C@H](C)O1 [DOXORUBICIN] |  | 26.8 |  |  | 

SMILES | IC50 (MCF7 [1]) [µM] | IC50 (A549 [2]) [µM] | Ki (Carbonic anhydrase 1) [µM] | Ki (Carbonic anhydrase 9) [µM] | further results
CCOC1Oc2ccccc2C(=O)/C1=C/Nc1ccc(S(N)(=O)=O)cc1 (centres undefined) | 22.2 | 33.4 |  |  | 
CCOC1Oc2ccccc2C(=O)/C1=C/Nc1ccc(S(=O)(=O)Nc2ccccn2)cc1 (centres undefined) | 28.8 | 39.1 | > 10 | 0.0209 | Ki (Carbonic anhydrase 2): > 10 µM; Ki (Carbonic anhydrase 12): 0.062 µM
O=C1/C(=C/c2coc3ccccc3c2=O)N=C(c2ccccc2)N1c1ccc(S(=O)(=O)Nc2ccccn2)cc1 | > 100 | > 100 |  |  | 
O=c1c(CNc2ccc(S(=O)(=O)Nc3ncccn3)cc2)coc2ccccc12 | > 100 | 85.2 |  |  | 
O=C1/C(=C/c2coc3ccccc3c2=O)N=C(c2ccc(Cl)cc2)N1c1ccc(S(=O)(=O)Nc2ncccn2)cc1 | > 100 | 59 |  |  | 
CCOC1Oc2ccccc2C(=O)/C1=C/Nc1ccc(S(=O)(=O)Nc2ncccn2)cc1 (centres undefined) | 30.1 | > 100 |  |  | 
NS(=O)(=O)c1ccc(NC2=NC(=O)/C(=C\c3coc4ccccc4c3=O)S2)cc1 | 8.91 | 2.23 | 0.399 | 0.0143 | 
CCOC1Oc2ccccc2C(=O)/C1=C/Nc1ccc(S(=O)(=O)Nc2cc(C)on2)cc1 (centres undefined) | 25.8 | 57.2 | > 10 | 0.0238 | Ki (Carbonic anhydrase 2): > 10 µM
Cc1cc(NS(=O)(=O)c2ccc(N3C(=O)/C(=C/c4coc5ccccc5c4=O)N=C3c3ccc(Cl)cc3)cc2)no1 | > 100 | > 100 |  |  | 
O=C1/C(=C/c2coc3ccccc3c2=O)N=C(c2ccccc2)N1c1ccc(S(=O)(=O)Nc2nccs2)cc1 | 88.5 | 88.4 |  |  | 
O=C1N=C(Nc2ccc(S(=O)(=O)Nc3ncccn3)cc2)S/C1=C/c1coc2ccccc2c1=O | 82.6 | > 100 | > 10 | 0.0247 | Ki (Carbonic anhydrase 2): > 10 µM
Cc1cc(C)nc(NS(=O)(=O)c2ccc(NC3=NC(=O)/C(=C\c4coc5ccccc5c4=O)S3)cc2)n1 | > 100 | > 100 |  |  | 
Cc1cc(NS(=O)(=O)c2ccc(NC3=NC(=O)/C(=C\c4coc5ccccc5c4=O)S3)cc2)no1 | > 100 | > 100 |  |  | 
NS(=O)(=O)c1ccc(N2C(=O)/C(=C/c3coc4ccccc4c3=O)N=C2c2ccccc2)cc1 | 11.5 | 1.73 | 8 | 0.023 | 
O=C1/C(=C/c2coc3ccccc3c2=O)N=C(c2ccc(Cl)cc2)N1c1ccc(S(=O)(=O)Nc2ccccn2)cc1 | > 100 | > 100 |  |  | 
